Assay results from ChEMBL document CHEMBL4765355, “Synthesis of adenine dinucleosides SAM analogs as specific inhibitors of SARS-CoV nsp14 RNA cap guanine-N7-methyltransferase” (Eur J Med Chem, 2020).
Active and inactive are the calls of the source. The calls are words filed in the database; no cut-off is given here.

Key:
[1] = test system: West Nile virus; experiment: Inhibition of 2'-O-methyltransferase in West-Nile virus at 200 uM
[2] = Inhibition of N7-MTase activity of N-terminal His6-tagged SARS-CoV nsp14 expressed in Escherichia coli using GpppAC4 and [3H]SAM as substrate preincubated with enzyme followed by substrate addition and measured after 30 mins by filter binding assay; design: species or system Severe acute respiratory syndrome-related coronavirus
Outline: (§1)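 Dose-response filter binding assay with nsp14 or hRNMT (each 50 nM) pre-incubated with increasing compound concentrations (5% final DMSO). Then 0.7 µM GpppAC4, 2 µM SAM and 0.1 µM 3H-SAM are added in Tris pH 8.0/DTT/MgCl2, 30 min at 30 °C. IC50 is taken from a Hill slope fit, mean of three independent experiments.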

[3] = test system: Orthopoxvirus vaccinia; experiment: Inhibition of 2'-O-methyltransferase activity of Vaccinia virus VP39 at 200 uM
[4] = test system: Severe acute respiratory syndrome-related coronavirus; experiment: Binding affinity to SARS-CoV nsp14 assessed as melting temperature at 1 mM at pH 7.5 by differential scanning fluorimetry
Outline: (§2)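 Purified SARS-CoV nsp14 (5 µM) in 20 mM HEPES pH 7.5, 150 mM NaCl and 1X SYPRO orange, with 1 mM compound (DMSO stock; SAM and sinefungin from water). Protein is mixed with compound before dye is added. Fluorescence is read from 20 to 95 °C at 0.2 °C/min. Tm comes from curve fitting, and ΔTm is taken against a 5% DMSO control.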

[5] = Binding affinity to SARS-CoV nsp14 by TSA based analysis; design: species or system Severe acute respiratory syndrome-related coronavirus
Outline: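 Thermal shift assay with nsp14 (5 µM) in HEPES pH 7.5/NaCl/SYPRO orange, using increasing compound concentrations and a 20–95 °C ramp. Apparent KD is obtained by nonlinear regression with a one-site specific binding Hill slope equation.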

[6] = test system: Severe acute respiratory syndrome-related coronavirus; experiment: Inhibition of N7-MTase activity of N-terminal His6-tagged SARS-CoV nsp14 expressed in Escherichia coli using GpppAC4 and [3H]SAM as substrate at 50 uM preincubated with enzyme followed by substrate addition and measured after 30 mins by filter binding assay
Outline: (§3)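 Filter binding assay in 40 mM Tris-HCl pH 8.0, 1 mM DTT, 1 mM MgCl2, 2 µM SAM, 0.1 µM 3H-SAM and 0.7 µM GpppAC4 RNA. Enzyme is nsp14 (50 nM), hRNMT (50 nM) or vaccinia D1–D12 (41 U). Compound is at 50 µM with 5% final DMSO. Reactions run 30 min at 30 °C, are stopped by ice-cold water dilution, and 3H on DEAE filters is counted. Percent inhibition is relative to a 5% DMSO control, mean of three experiments.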

[7] = target: mRNA cap guanine-N(7) methyltransferase (Homo sapiens, UniProt O43148); experiment: Inhibition of N-terminal His6-tagged human RNA-N7 MTase expressed in Escherichia coli using GpppAC4 and [3H]SAM as substrate preincubated with enzyme followed by substrate addition and measured after 30 mins by filter binding assay; outline: as §1
mRNA cap guanine-N(7) methyltransferase, sequence (O43148 whole entry): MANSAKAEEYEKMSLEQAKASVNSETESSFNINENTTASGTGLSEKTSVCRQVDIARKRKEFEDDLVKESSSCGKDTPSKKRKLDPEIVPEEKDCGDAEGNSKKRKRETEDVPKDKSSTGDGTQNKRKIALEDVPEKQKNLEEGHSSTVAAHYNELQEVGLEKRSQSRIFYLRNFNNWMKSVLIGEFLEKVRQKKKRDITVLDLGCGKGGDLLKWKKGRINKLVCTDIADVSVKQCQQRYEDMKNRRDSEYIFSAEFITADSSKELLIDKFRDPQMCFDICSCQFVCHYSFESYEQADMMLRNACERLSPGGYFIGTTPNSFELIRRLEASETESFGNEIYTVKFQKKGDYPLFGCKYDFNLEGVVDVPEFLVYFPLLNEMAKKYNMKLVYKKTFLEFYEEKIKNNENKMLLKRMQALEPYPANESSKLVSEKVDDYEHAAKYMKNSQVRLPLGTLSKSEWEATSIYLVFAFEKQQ

[8] = test system: Dengue virus; experiment: Inhibition of 2'-O-methyltransferase in Dengue virus at 200 uM
[9] = test system: Orthopoxvirus vaccinia; experiment: Inhibition of N7-MTase activity of Vaccinia virus mRNA capping enzyme D1/D12 complex using GpppAC4 and [3H]SAM as substrate at 50 uM preincubated with enzyme followed by substrate addition and measured after 30 mins by filter binding assay; outline: as §3
[10] = test system: Severe acute respiratory syndrome-related coronavirus; experiment: Binding affinity to SARS-CoV nsp14 assessed as increase in melting temperature at 1 mM at pH 7.5 by differential scanning fluorimetry; outline: as §2
[11] = target: RNA-N7 MTase (mRNA cap guanine-N(7) methyltransferase) (Homo sapiens, UniProt O43148); experiment: Inhibition of N-terminal His6-tagged human RNA-N7 MTase expressed in Escherichia coli using GpppAC4 and [3H]SAM as substrate at 50 uM preincubated with enzyme followed by substrate addition and measured after 30 mins by filter binding assay; conditions: probe GpppAC4 and [3H]SAM; outline: as §3
RNA-N7 MTase (mRNA cap guanine-N(7) methyltransferase), sequence (O43148 whole entry): as above

[12] = test system: Severe acute respiratory syndrome-related coronavirus; experiment: Inhibition of 2'-O-MTase activity of SARS-CoV nsp10/16 complex at 200 uM
[13] = test system: Zika virus; experiment: Inhibition of 2'-O-methyltransferase in Zika virus at 200 uM

With `Nc1ncnc2c1ncn2[C@@H]1OC(CN(CCO[C@@H]2[C@H](O)C(CO)O[C@H]2n2cnc3c(N)ncnc32)S(=O)(=O)c2ccc(Cl)c([N+](=O)[O-])c2)[C@@H](O)[C@H]1O` (single isomer, unassigned) the inhibition [1] was “inactive”, the IC50 [2] was 600 nM and the inhibition [3] was “inactive”. The Tm [4] was greater than 40 °C, the Kd [5] was 1300 nM and the inhibition [6] was 97.2%. For the same compound, the IC50 [7] was 247000 nM, the inhibition [8] was “inactive” and the inhibition [9] was 2.8%. The ΔTm [10] was 10.8 °C, the inhibition at 0.5 h, 50 µM [11] was 33.9% and the inhibition [12] was “inactive”. For the same compound, the inhibition [13] was “inactive”.
